In the library only some 9.8% were active in any assay of this set; here they are far more common.
WT yeast gro inh: growth inhibition of WT yeast, mitochondrial fusion screen; inhibition, % at 10 µM; mitochondrial fusion phenotypic screen, WT strain; AID 1362; hit rate 2.1% among 190,000; in the data active means inhibition above about 58%; tested in S. cerevisiae
Rad51 HR inh: blocks human Rad51 in homologous recombination. inhibition, % at 10 µM. hit rate 0.085% among 200,000. hRad51 DNA strand exchange, fluorescence dequenching. AID 1385;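 active means inhibition above 40% at the single screening dose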;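 further: 0% = DMSO control wells and 100% = blanks with heterologous ssDNA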
Target sequence (Q06609 whole entry, looked up): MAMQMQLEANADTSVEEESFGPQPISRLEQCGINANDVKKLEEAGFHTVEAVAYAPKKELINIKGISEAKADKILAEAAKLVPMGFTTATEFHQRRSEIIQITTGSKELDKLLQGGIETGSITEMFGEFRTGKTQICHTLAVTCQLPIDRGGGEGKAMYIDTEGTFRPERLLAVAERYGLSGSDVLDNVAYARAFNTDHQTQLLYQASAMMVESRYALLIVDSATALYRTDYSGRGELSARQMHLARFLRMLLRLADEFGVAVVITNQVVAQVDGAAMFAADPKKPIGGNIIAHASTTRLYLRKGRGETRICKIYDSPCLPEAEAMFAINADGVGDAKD
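Test system – preformed human Rad51 ssDNA filaments · Reagent – Donor/quencher-labelled 47-bp dsDNA substrate · Incubation – 37 °C 15-min filament assembly, 30-min compound preincubation, 15-min exchange · Signal – FRET fluorescence dequenching, excitation 485 nm, emission 520 nm · Read-out – percent inhibition from fluorescence, normalised to plate control and blank means · Benchmarks – plate control and blank wells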
m-calpain inh: calpain II (pig) inhibition | inhibition, % at 16 µM | hit rate 0.37% among 220,000 | purified calpain II, fluorogenic peptide substrate, 30 min | AID 1236;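 active means inhibition above about 50%, limit read from the data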
PMI act satM6P: PMI (human) activation, high substrate | AID 1216 | hit rate 0.34% among 190,000 | activation factor at 20 µM | coupled PMI enzyme assay, resazurin fluorescence, 20 min; stronger effect = higher value; 1 = untreated enzyme, 0 = substrate-free blank;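 active means activation factor of 2 or more at 20 µM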
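assay system = human phosphomannose isomerase with PGI, G6PDH, diaphorase coupling enzymes | quantity = 15 ng/mL PMI | incubation = enzyme reaction with compound 20 min at room temperature | medium = HEPES pH 7.4 buffer with MgCl2 and Tween-20 | compound dosing = one concentration, 20 µM, in 1% DMSO | measured by = Diaphorase-driven resazurin-to-resorufin fluorescence, excitation 544, emission 590 nm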
PMI activator: phosphomannose isomerase (human) activation; P34949; purified human PMI, coupled resazurin fluorescence, 20 min; stronger effect = higher value; 1 = vehicle control, 0 substrate-free wells; activation factor at 20 µM; hit rate 0.005% among 190,000; AID 1214;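 active means activation factor of 2 or more at 20 µM, relative to plate controls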
Lmaj promast: Leishmania major promastigote growth inhibition. Leishmania major promastigotes, resazurin fluorescence viability. inhibition, % at 10 µM. hit rate 9% among 200,000; in the data active means inhibition above about 50%;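 further: promastigotes grown with compound for 44 hours at 28 °C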
* hit, by the source's call.

COc1ccc(N2C(=O)c3ccccc3S2(=O)=O)cc1 was read as Rad51 HR inh 14 and m-calpain inh 11.
Screening O=C(c1ccccc1OCc1ccccc1Br)N1CCN(c2ncccn2)CC1 returned WT yeast gro inh -3, Rad51 HR inh -12, m-calpain inh -8, PMI act satM6P 0.9, PMI activator 0.9 and Lmaj promast 68*.
Screening CCOCCCNS(=O)(=O)c1ccc(NC(=O)CN2C(=O)c3ccccc3C2=O)cc1 returned WT yeast gro inh 7, Rad51 HR inh 4, m-calpain inh 7, PMI act satM6P 0.9, PMI activator 1 and Lmaj promast -4.
Screening O=C(N/N=C/c1c[nH]c2ccccc12)c1cc(-c2ccccc2)n[nH]1 returned WT yeast gro inh -16, Rad51 HR inh 0, m-calpain inh 14, PMI act satM6P 1, PMI activator 1 and Lmaj promast 79*.
For C[N+](C)(C)CCOc1ccc([N+](=O)[O-])cc1 the results were WT yeast gro inh 2, Rad51 HR inh 5, m-calpain inh 27, PMI act satM6P 1, PMI activator 1.1 and Lmaj promast -4.
CC(=O)Nc1ccc(C(=O)OCc2ccc(Br)cc2)cc1 was read as WT yeast gro inh 69*, Rad51 HR inh 2, m-calpain inh -8, PMI act satM6P 1.1, PMI activator 1 and Lmaj promast 2.
For CCOC(=O)C1CCN(C(=O)c2cccnc2Oc2ccccc2)CC1 the results were Rad51 HR inh -20 and m-calpain inh 6.
CC(CCc1ccccc1)NC(=O)CN1C(=O)NC2(CCCCC2)C1=O (centres undefined) was read as WT yeast gro inh -17, Rad51 HR inh 5, m-calpain inh 4, PMI act satM6P 1, PMI activator 1 and Lmaj promast 8.
COc1ccc(C(C)(C)C)cc1NC(=O)c1cncc(Br)c1 was read as WT yeast gro inh 76*, Rad51 HR inh -5, m-calpain inh -14, PMI act satM6P 1, PMI activator 1 and Lmaj promast -3.
Screening Cc1ccc(N(C(=O)CCl)C(C(=O)NC2CCCCC2)c2cccnc2)cc1C (centres undefined) returned WT yeast gro inh -13, Rad51 HR inh 1, m-calpain inh 102*, PMI act satM6P 1.2, PMI activator 1.1 and Lmaj promast 100*.
CC(=O)N(Cc1cc2c(C)cc(C)cc2[nH]c1=O)C1CCCCC1 was read as WT yeast gro inh 98*, Rad51 HR inh -1, m-calpain inh -15, PMI act satM6P 1, PMI activator 0.9 and Lmaj promast 8.
Screening CC(=O)Nc1ccc(Sc2ncnc3scc(-c4ccccc4)c23)cc1 returned WT yeast gro inh 79*, Rad51 HR inh -1, m-calpain inh -26, PMI act satM6P 0.9, PMI activator 0.8 and Lmaj promast 1.
O=C1C(Nc2ccc(O)cc2)=C/C(=N/S(=O)(=O)c2cccs2)c2ccccc21 was read as WT yeast gro inh 41, m-calpain inh 8, PMI act satM6P 0.5, PMI activator 0.9 and Lmaj promast 100*.
Screening O=C(c1cnccn1)N1CCc2c([nH]c3ccccc23)C1c1cccc(Cl)c1 (centres undefined) returned WT yeast gro inh 61*, Rad51 HR inh -6, m-calpain inh -41, PMI act satM6P 0.9, PMI activator 0.8 and Lmaj promast 46.
Screening c1ccc(CN2CCC(=NNc3nc4ccccc4[nH]3)CC2)cc1 returned WT yeast gro inh 12, Rad51 HR inh -3, m-calpain inh -9, PMI act satM6P 1.4, PMI activator 1.6 and Lmaj promast 10.
For O=C(COc1ccccc1O)Nc1ccccc1Cl the results were WT yeast gro inh 8, Rad51 HR inh -1, m-calpain inh 17, PMI act satM6P 1, PMI activator 1 and Lmaj promast -2.
For CCc1ccc(-n2cc(-c3ccc(F)cc3)[n+]3c2SCCC3)cc1 the results were WT yeast gro inh 11, Rad51 HR inh 6, m-calpain inh 21, PMI act satM6P 1, PMI activator 1 and Lmaj promast 101*.
COc1ccccc1C1CCN(C(=O)c2cccc([N+](=O)[O-])c2)CC1 was read as Rad51 HR inh -3 and m-calpain inh 3.
Cc1ccc(CN(CC(=O)N/N=C/c2ccco2)S(=O)(=O)c2ccc(C)cc2)cc1 was read as WT yeast gro inh 14, Rad51 HR inh -1, m-calpain inh 15, PMI act satM6P 1, PMI activator 0.9 and Lmaj promast -4.
C=CCc1cc(OC)ccc1OCCOCCN1CCc2ccccc2C1 was read as WT yeast gro inh 21, Rad51 HR inh 13, m-calpain inh 22, PMI act satM6P 1.1, PMI activator 1.1 and Lmaj promast 90*.
For CNC(=O)COC(=O)c1ccc(Cl)c(S(=O)(=O)N2CCCC2)c1 the results were WT yeast gro inh 2, Rad51 HR inh -1, m-calpain inh -25, PMI act satM6P 1, PMI activator 1.1 and Lmaj promast -4.
`COc1ccccc1N1CCN(C(=O)COc2ccc(C)cc2Br)CC1` gave WT yeast gro inh 15, Rad51 HR inh -10, m-calpain inh 15, PMI act satM6P 0.9, PMI activator 0.9 and Lmaj promast 2.
`O=C(NCc1ccncc1)C(=O)N/N=C/c1ccc(OCc2ccccc2)cc1` gave WT yeast gro inh 4, Rad51 HR inh 7, m-calpain inh -3, PMI act satM6P 1, PMI activator 1 and Lmaj promast -2.
COc1ccc(NC(=O)CN2CCCCC2)cc1 was read as WT yeast gro inh -4, Rad51 HR inh -3, m-calpain inh 8, PMI act satM6P 1, PMI activator 0.9 and Lmaj promast -7.
Screening Cc1ccc(N=N/C(=C\O)C(=O)c2ccc(Cl)cc2)cc1 returned WT yeast gro inh 97*, Rad51 HR inh 4, m-calpain inh -52, PMI act satM6P 1.1, PMI activator 1 and Lmaj promast 91*.
Screening O=C(O)CSCC(=O)N1CCN(S(=O)(=O)c2ccccc2)CC1 returned WT yeast gro inh 4, Rad51 HR inh 1, m-calpain inh 16, PMI act satM6P 1, PMI activator 1.1 and Lmaj promast 6.
Screening O=Cc1ccc(O)c(O)c1 returned WT yeast gro inh 6, Rad51 HR inh 4, m-calpain inh 14, PMI act satM6P 1.1, PMI activator 0.7 and Lmaj promast -1.
Screening O=[N+]([O-])c1ccc(-c2ccc(S(=O)(=O)NCCN3CCCC3)cc2)cc1 returned WT yeast gro inh 12, Rad51 HR inh -2, m-calpain inh 35, PMI act satM6P 0.9, PMI activator 0.9 and Lmaj promast 80*.
